TRPC6 act: activates the mouse TRPC6 cation channel. HEK293-TRPC6 membrane potential dye fluorescence; stronger effect = higher value. B-score at 10 µM. 310,000 tested, 0.13% active. AID 2550;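 active = B-score of the integrated fluorescence ratio above library mean plus 3 SD, and starting fluorescence ratio within library mean plus 5 SD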;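 note: higher score means more depolarization so channel activation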
Target sequence (Q61143 whole entry, looked up): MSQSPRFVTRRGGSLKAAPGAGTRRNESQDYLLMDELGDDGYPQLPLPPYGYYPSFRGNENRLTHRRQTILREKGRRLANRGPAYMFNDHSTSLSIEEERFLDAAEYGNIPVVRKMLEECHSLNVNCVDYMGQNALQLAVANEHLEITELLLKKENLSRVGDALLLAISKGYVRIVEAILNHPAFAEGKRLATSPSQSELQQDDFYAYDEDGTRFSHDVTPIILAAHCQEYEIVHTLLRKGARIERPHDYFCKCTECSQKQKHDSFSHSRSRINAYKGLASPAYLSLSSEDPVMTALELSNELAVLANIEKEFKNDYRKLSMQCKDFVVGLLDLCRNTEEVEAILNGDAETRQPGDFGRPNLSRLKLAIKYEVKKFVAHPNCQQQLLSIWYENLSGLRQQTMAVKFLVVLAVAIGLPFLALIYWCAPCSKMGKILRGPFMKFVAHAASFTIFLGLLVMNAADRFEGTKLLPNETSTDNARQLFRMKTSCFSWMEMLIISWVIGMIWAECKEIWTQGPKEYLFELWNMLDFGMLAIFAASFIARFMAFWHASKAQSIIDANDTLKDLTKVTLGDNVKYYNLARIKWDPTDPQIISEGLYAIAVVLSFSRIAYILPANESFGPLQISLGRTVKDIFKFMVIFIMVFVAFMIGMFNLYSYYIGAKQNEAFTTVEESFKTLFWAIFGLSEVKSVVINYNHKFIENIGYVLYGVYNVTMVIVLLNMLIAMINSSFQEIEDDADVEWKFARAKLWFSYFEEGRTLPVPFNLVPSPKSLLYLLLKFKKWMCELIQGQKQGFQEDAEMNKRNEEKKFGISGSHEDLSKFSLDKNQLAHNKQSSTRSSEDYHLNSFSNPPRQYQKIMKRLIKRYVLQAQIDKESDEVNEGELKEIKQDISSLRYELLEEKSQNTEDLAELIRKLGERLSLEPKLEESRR
TRPC4 PAM: TRPC4 (mouse) allosteric potentiation. HEK293 TRPC4beta/mu-opioid, DAMGO EC20, Fluo-4 Ca2+ flux; stronger effect = higher value. B-score at 10 µM. 310,000 tested, 0.42% active. AID 2227;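 active = B-score of calcium response area above 5 SD of library B-scores, with initial fluorescence ratio within 5 SD of library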;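 note: B-score of integrated fluorescence ratio over time as area under calcium response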
TRPC4 act: TRPC4 (mouse) channel activation; HEK293 TRPC4beta/mu-opioid, Fluo4 calcium fluorescence; stronger effect = higher value; B-score at 10 µM; 310,000 tested, 0.49% active; AID 2237;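 active = B-score above 5 SD of library B-scores, and initial fluorescence ratio not above library mean plus 5 SD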;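 note: positive B-score marks a calcium rise read as TRPC4 activation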
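Material: HEK293 stable line with TRPC4beta plus mu-opioid receptor; technique: Fluo4 calcium-sensitive dye fluorescence, kinetic, 1 Hz baseline; timing: Fluo4 dye loading 45 min at room temperature, 110 s recording; controls: assay buffer as low control, maximal DAMGO as high control; read-out: integrated baseline-normalised fluorescence ratio, converted to per-well B score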
TRPC4 inh: blocks the mouse TRPC4 cation channel; Q9QUQ5; HEK293 TRPC4beta/mu-opioid, DAMGO-evoked Fluo4 calcium flux; stronger effect = lower value; B-score at 10 µM; 300,000 tested, 0.39% active; AID 2247;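 active = B-score over 3 SD under the library average, no early fluorescence shift, positive overall ratio signal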
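Assay system: HEK293 cells with stable TRPC4beta plus mu-opioid receptor expression. Dosing: single dose. Measured by: Fluo4 Ca2+ flux fluorescence. Also added: DAMGO in two steps, submaximal then maximal. Read-out: B score from integrated Fluo4 fluorescence ratio.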
TRPC6 inh: mouse TRPC6 channel inhibition | HEK293-TRPC6, membrane potential dye, ACh-evoked depolarization; stronger effect = lower value | Q61143 | AID 2553 | 310,000 tested, 1.1% active | B-score at 10 µM;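 active = B-score under library mean minus 3 SD, initial fluorescence not abnormally high, positive integrated signal ratio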;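 note: B-score derived from integrated fluorescence ratio over the kinetic read; more negative B-score means stronger inhibition of depolarization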
TRPC4 spec 2: mouse TRPC4 off-target activity of TRPC6 inhibitors, second screen; AID 2776; inhibition, % at 10 µM; HEK293 TRPC4/MOR, membrane potential dye fluorescence; channel activated by saturating DAMGO dose; shares compounds with TRPC6 inh; 920 tested, 42% active;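 active = compounds whose fluorescence signal differed from control wells by over 3 SD, either direction, in both duplicate plates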
TRPC4 spec: selectivity of TRPC6 inhibitors: effect on mouse TRPC4; activity change, negative = inhibition, % at 10 µM; shares compounds with TRPC6 inh; HEK293 TRPC4/mu-opioid, membrane potential fluorescence; 920 tested, 61% active;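 active = rise or fall in signal beyond 3 SD of buffer-only wells in both replicate plates, either sign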;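 note: integrated kinetic ratio of fluorescence range over baseline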
HEK293 MPD ctr 2-1: second counter-screen for TRPC6 inhibitors: parental HEK293 cells; shares compounds with TRPC6 inh; parental HEK293 membrane potential dye fluorescence; maximal acetylcholine challenge after compound addition; signal change vs control, % at 10 µM; 920 tested, 31% active; AID 2779;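 active = membrane potential signal moving either way by over 3 SD of the maximum-effect control, in both duplicate plates, meaning non-specific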
HEK293 MPD ctr-1: parental HEK293 nonspecific activity of TRPC6 inhibitors | shares compounds with TRPC6 inh | parental HEK293 membrane potential dye fluorescence | membrane potential signal change, % at 10 µM | 920 tested, 60% active;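 active = membrane potential signal shifting up or down by more than 3 SD of buffer-only wells, on both duplicate plates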
HEK293 MPD ctr-2: parental HEK293 nonspecific activity of TRPC6 modulators. shares compounds with TRPC6 inh. membrane potential dye fluorescence. membrane potential signal change, % at 10 µM. 2,400 tested, 51% active. AID 488924;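 active = membrane potential signal moves up or down beyond 5 SD from buffer-only wells, on both duplicate plates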
HEK293 MPD ctr 2-2: parental HEK293 nonspecific activity of TRPC6 modulators, second screen; membrane potential dye fluorescence; after compound, maximal acetylcholine stimulation; 2,400 tested, 14% active; shares compounds with TRPC6 inh; inhibition, % at 10 µM; AID 488926;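 active = membrane potential signal drops by more than 5 SD from the mean control signal, in both duplicate plates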;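 note: plate controls were acetylcholine ECmax control wells for no effect and buffer only wells for full effect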
TRPC4/MOR mod: tests whether TRPC6 modulators also affect mouse TRPC4 | shares compounds with TRPC6 inh | HEK293 TRPC4/mu-opioid, membrane potential fluorescence | percent change from control (negative = decrease, positive = increase), % at 10 µM | 2,400 tested, 69% active;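 active = membrane potential signal moved up or down beyond 5 SD of buffer control wells, in both duplicate plates, actives on both sides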;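 note: plate controls were assay buffer wells for no effect and DAMGO maximal-effect wells for full effect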
TRPC4/MOR inh 2: mouse TRPC4 off-target activity of TRPC6 modulators, second screen; shares compounds with TRPC6 inh; HEK293 TRPC4/mu-opioid, membrane potential dye fluorescence; stimulated with maximal-effect DAMGO; inhibition, % at 10 µM; 2,400 tested, 55% active;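 active = drop in membrane potential signal beyond 5 SD of the control wells in both duplicate plates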;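 note: TRPC4 counter screen for TRPC6 hits run under conditions tuned for TRPC6 not TRPC4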
TRPC6 inh conf: confirmation of mouse TRPC6 inhibitors; shares compounds with TRPC6 inh; HEK293-TRPC6, membrane potential dye, ACh-evoked depolarization; inhibition, % at 10 µM; 3,300 tested, 43% active;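 active = fluorescence ratio falls more than 5 SD below the full-stimulation control mean, in both duplicate runs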;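 note: integrated fluorescence ratio of peak minus minimum over baseline after agonist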
TRPC6 act confirm: confirmation of mouse TRPC6 activators. shares compounds with TRPC6 inh. 2,800 tested, 11% active. activation, % at 10 µM. HEK293-TRPC6 membrane potential dye fluorescence, FDSS;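 active = ratio signal rise beyond 5 SD above unstimulated control wells' mean, seen in both duplicate runs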;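 note: plate controls were buffer EC0 wells for no effect and acetylcholine ECmax response for full effect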
Active calls of the source: *; i = inactive; / = not tested or not shown; + = active, no number. An excerpt weighted towards active compounds, which were near 2.3% of everything screened.

SMILES	TRPC6 act	TRPC4 PAM	TRPC4 act	TRPC4 inh	TRPC6 inh	HEK293 MPD ctr-2	HEK293 MPD ctr 2-2	TRPC4/MOR mod	TRPC4/MOR inh 2	TRPC6 inh conf	TRPC6 act confirm	others
O=S(=O)(c1ccccc1)c1nnn2c1nc(NC1CCN(Cc3ccccc3)CC1)c1ccccc12	i	i	i	i	i	/	/	/	/	/	/
O=C(Nc1ccccc1Oc1cccnc1)C1CCCN(Cc2ccc(F)cc2)C1 (stereo not given)	i	i	i	-6*	-6.4*	176%*	i	31%*	46%*	i	/
CCN1CCN(S(=O)(=O)c2ccc(C(=O)Nc3sc4c(c3C(N)=O)CCN(CC)C4)cc2)CC1	i	i	i	i	-10*	-144%*	i	-27%*	37%*	58%*	i
O=C(NCCCN1CCOCC1)C1Nc2ccc(OC(F)(F)F)cc2C2C=CCC12 (stereo not given)	i	i	i	i	-9.7*	i	i	i	i	i	i
CC(=O)NNC(=S)NC(=O)c1ccc(C)cc1	i	i	i	i	i	/	/	/	/	/	/
Cc1ccc2nc(Cl)c(/C=N/Nc3nc(C)cc(C)n3)c(=O)n2c1	i	i	i	i	-8*	i	i	-24%*	i	i	i
Cc1cccn2c(=O)c3cc(C(=O)NCCN4CCOCC4)c(=N)n(CCN4CCOCC4)c3nc12	i	i	i	i	-7*	/	/	/	/	66%*	i	TRPC4 spec 2=72%*;TRPC4 spec=0.8%*;HEK293 MPD ctr 2-1=-124%*;HEK293 MPD ctr-1=i
COc1ccc(CCNC(=O)c2cc3c(=O)n4ccccc4nc3n(CCCN3CCOCC3)c2=N)cc1	i	i	i	i	-7.4*	/	/	/	/	i	i	TRPC4 spec 2=i;TRPC4 spec=i;HEK293 MPD ctr 2-1=-64%*;HEK293 MPD ctr-1=i
O=C(NCCc1ccc(F)cc1)c1ccc2c(=O)n3c(nc2c1)CCC3	i	i	i	i	i	/	/	/	/	/	/
COc1ccc(/C=N/NC(=O)c2ccncc2)cc1CSc1nc2ccccc2s1	i	i	i	i	i	/	/	/	/	/	/
CN1CCN(C(=O)Nc2ccccc2)CC1	i	i	i	i	i	/	/	/	/	/	/
NCCCC(=O)N1c2ccccc2Sc2ccccc21	i	i	i	i	-6.9*	/	/	/	/	i	i	TRPC4 spec 2=i;TRPC4 spec=i;HEK293 MPD ctr 2-1=i;HEK293 MPD ctr-1=i
COc1cccc(CN2CCN(C(=O)c3cccc4ccccc34)CC2)c1	12*	i	i	i	i	i	i	10%*	i	i	33%*
O=c1c(-c2ccco2)[n+]([O-])c2ccccc2n1OCc1ccccc1[N+](=O)[O-]	i	i	i	i	i	/	/	/	/	/	/
S=c1[nH]nc(-c2ccccc2Cl)n1/N=C/C=C/c1ccco1	i	i	i	i	-6*	i	i	i	i	44%*	i
CCOC(=O)c1ccc(NC(=O)CC2COc3ccccc3O2)cc1 (stereo not given)	i	i	i	i	-7.4*	/	/	/	/	i	i	TRPC4 spec 2=i;TRPC4 spec=i;HEK293 MPD ctr 2-1=i;HEK293 MPD ctr-1=i
CC(C)Cc1ccc(CN2CCCC(NC(=O)CCN3CCCO3)C2)cc1 (stereo not given)	i	i	i	i	i	/	/	/	/	/	/
CCOc1ccccc1-n1nnnc1SCC(=O)O	i	i	i	i	i	/	/	/	/	/	/
CCCN1CCC(=O)N([C@H](CSc2ccc(OC)cc2)Cc2ccccc2)CC1	i	i	i	i	i	/	/	/	/	/	/
COCCCN(CC(=O)NCc1ccccc1)S(=O)(=O)c1ccc(C)cc1	i	i	i	i	-6.3*	i	i	i	i	i	i
Cc1ccc(-n2cc(CNCCCn3ccnc3C)c(-c3ccc(F)cc3)n2)cc1	i	i	i	i	i	/	/	/	/	/	/
CCOC(=O)C1(Cc2cccc(OC)c2)CCN(Cc2cccn2-c2nccs2)CC1	i	i	i	i	-6.5*	207%*	i	34%*	86%*	i	/
O=C1CCCCc2sc(Br)c([N+](=O)[O-])c2N1	i	i	i	i	i	/	/	/	/	/	/
Cc1ccccc1-n1c(SCC(=O)O)nc2sc3c(c2c1=O)CCCC3	i	i	i	i	i	/	/	/	/	/	/
CN(C)CCN(C(=O)c1ccc2c(c1)OCCO2)c1nc2cc3c(cc2s1)OCO3	i	i	i	i	-6.4*	-82%*	100%*	-24%*	92%*	88%*	i
O=C(CSCc1ccc(F)cc1)N1CCN(c2ccc(F)cc2)CC1	i	i	i	i	-5.4*	i	i	i	i	i	i
CCN(C(=O)c1ccc(S(=O)(=O)N2CCCCC2)cc1)C1CCS(=O)(=O)C1 (stereo not given)	i	i	i	i	i	/	/	/	/	/	/
CCOC(=O)c1c(N)sc(-c2ccccc2)c1C	i	i	i	i	i	/	/	/	/	/	/
COc1ccc(C2NC(=O)NC(O)(C(F)(F)F)C2C(=O)c2ccc(C)cc2)cc1 (stereo not given)	i	i	i	i	-9.6*	/	/	/	/	65%*	i	TRPC4 spec 2=i;TRPC4 spec=i;HEK293 MPD ctr 2-1=14%*;HEK293 MPD ctr-1=i
CC/C(CC(C)(C)c1ccccc1)=N\O	i	i	i	i	i	/	/	/	/	/	/
